# In ChEMBL document CHEMBL1128286, “Lipophilic, acid-stable, adenosine deaminase-activated anti-HIV prodrugs for central nervous system delivery. 2. 6-Halo and 6-alkoxy prodrugs of 2'-beta-fluoro-2',3'-dideoxyinosine” (J Med Chem, 1995):
# What was measured:
# PBMC [1] = assay: % protection was determined as the percent reduction in HIV p24 Gag protein production using PHA/PBM system at 10 uM concentration.; assay type: functional, Homo sapiens
# Method in brief: (§1)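 PBMs from an HIV-seronegative donor, PHA-stimulated 3 days before drug addition, preincubated 2 h with compound, then infected with 250 TCID50 HIV-1 ERS104pre. Cultured at 37 °C in complete medium (15% FCS) with rIL-2. Day-8 supernatant p24 Gag measured by RIA; % protection is the reduction versus infected untreated controls. Quadruplicate.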
# [2] = biological target: T1, Adenosine deaminase (Bos taurus) (UniProt P56658); assay: Relative Adenosine deaminase hydrolysis rate was determined in vitro by disappearance of the substrate […] on isolated enzyme
# T1 sequence (whole entry): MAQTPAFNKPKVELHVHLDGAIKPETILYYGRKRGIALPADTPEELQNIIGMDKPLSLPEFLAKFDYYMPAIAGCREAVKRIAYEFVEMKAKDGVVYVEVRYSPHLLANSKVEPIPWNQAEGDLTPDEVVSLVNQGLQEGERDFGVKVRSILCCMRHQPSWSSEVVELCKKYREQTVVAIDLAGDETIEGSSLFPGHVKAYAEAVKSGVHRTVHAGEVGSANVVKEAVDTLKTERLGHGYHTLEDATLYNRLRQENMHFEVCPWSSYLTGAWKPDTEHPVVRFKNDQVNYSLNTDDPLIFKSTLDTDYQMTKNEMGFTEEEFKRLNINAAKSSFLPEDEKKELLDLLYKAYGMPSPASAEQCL
# Method in brief: (§2)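 Calf intestinal mucosa ADA, 0.05–1.0 unit, incubated with 50 µM substrate in pH 7.4, 0.01 M phosphate buffer at 37 °C. Timed aliquots quenched with water plus dCF and heated 1 min at 95 °C. Substrate loss and F-ddI formation followed by HPLC and fitted as exponential decay or association. Rate per unit ADA normalized to F-ddA.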
# [3] = Partition coefficient (logP); assay type: physicochemical; details: octanol/water
# Method in brief: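 Octanol/pH 7.0 buffer partition coefficient measured by microscale shake-flask, with HPLC quantification of both phases. Run in triplicate; mean ± SD of three determinations.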
# PBMC [4] = assay: % protection was determined as the percent reduction in HIV p24 Gag protein production using PHA/PBM system at 80 uM concentration.; assay type: functional, Homo sapiens; method in brief: as §1
# PBMC [5] = assay: % protection was determined as the percent reduction in HIV p24 Gag protein production using PHA/PBM system at 5 uM concentration.; assay type: functional, Homo sapiens; method in brief: as §1
# PBMC [6] = assay: Anti-HIV activity measured as the ability to inhibit HIV -1 p24 Gag protein production, using PHA/PBM system.; assay type: functional, cell-based; details: Homo sapiens; method in brief: as §1
# PBMC [7] = assay: % protection was determined as the percent reduction in HIV p24 Gag protein production using PHA/PBM system at 40 uM concentration.; assay type: functional, Homo sapiens; method in brief: as §1
# PBMC [8] = assay: % protection was determined as the percent reduction in HIV p24 Gag protein production using PHA/PBM system at 20 uM concentration.; assay type: functional, Homo sapiens; method in brief: as §1
# [9] = Half-life time was determined; assay type: ADME
# [10] = biological target: T1, Adenosine deaminase (Bos taurus); assay: Relative Adenosine deaminase hydrolysis rate was determined in vitro by appearance of the F-ddI […] on isolated enzyme; method in brief: as §2
# PBMC [11] = assay: % protection was determined as the percent reduction in HIV p24 Gag protein production sing PHA/PBM system at 80 uM concentration.; assay type: functional, Homo sapiens; method in brief: as §1
# [12] = Half life period was determined, at pH 1.0; assay type: ADME
# Method in brief: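 Nucleoside (1.0 mM aqueous stock, diluted 1:20) incubated in pH 1.0 HCl/KCl buffer at 37 °C. Timed aliquots diluted into pH 7.4 phosphate buffer and quantified by isocratic C18 HPLC (15% CH3CN in pH 7.0, 0.01 M phosphate). Data fitted to first-order exponential decay or association.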
Activity [2],logP [3],half-life [9] [h],Activity [10],half-life [12] [h],Structure (SMILES),Protection (PBMC [1]) [%],Protection (PBMC [4]) [%],Protection (PBMC [5]) [%],IC50 (PBMC [6]) [µM],Protection (PBMC [7]) [%],Protection (PBMC [8]) [%],Protection (PBMC [11]) [%]
2,,91.7,1.6,,OCC1CC(F)C(n2cnc3c(Cl)ncnc32)O1 (stereo unspecified),70,,40,5.9,97,92,98
202,0.056,,233,0.54,OCC1CC(F)C(n2cnc3c(F)ncnc32)O1 (stereo unspecified),83,99,58,< 5,99,97,
0.28,0.627,20.9,0.21,,OCC1CC(F)C(n2cnc3c(I)ncnc32)O1 (stereo unspecified),45,96,27,10.4,96,81,

# The remaining lines, values behind:
Structure (SMILES),Activity [2],logP [3],half-life [9] [h],Activity [10],half-life [12] [h],Protection (PBMC [1]) [%],Protection (PBMC [4]) [%],Protection (PBMC [5]) [%],IC50 (PBMC [6]) [µM],Protection (PBMC [7]) [%],Protection (PBMC [8]) [%],Protection (PBMC [11]) [%]
CCOc1ncnc2c1ncn2C1OC(CO)CC1F (stereo unspecified),0.008,0.803,29.2,,,39,93,32,14.1,79,58,
OCC1CC(F)C(n2cnc3c(Br)ncnc32)O1 (stereo unspecified),1.7,0.443,48.5,1.5,,71,99,31,6.5,97,90,
O=c1[nH]cnc2c1ncn2[C@H]1CC[C@@H](CO)O1 [DIDANOSINE],,,,,,96,98,97,< 5,98,98,
Cc1cn([C@H]2C[C@H](N=[N+]=[N-])[C@@H](CO)O2)c(=O)[nH]c1=O [ZIDOVUDINE],,0.052,,,,,,,,,,
OCC1CC(F)C(n2cnc3c(O)ncnc32)O1 (stereo unspecified),,,,,,61,98,54,< 5,97,89,
COc1ncnc2c1ncn2C1OC(CO)CC1F (stereo unspecified),0.63,0.245,29.6,0.64,,35,92,18,20,75,49,
